ChEMBL document CHEMBL2396604, “Synthesis and structure activity relationship of tetrahydroisoquinoline-based potentiators of GluN2C and GluN2D containing N-methyl-D-aspartate receptors” (J Med Chem, 2013)
Active and inactive are the calls of the source. The calls are words filed in the database; no cut-off is given here.

Experiments:
Format in all cases: cell-based
[1] = system: BHK; experiment: Activity at GluN1/GluN2C receptor in hamster BHK cells assessed as effect on NMDA-induced response after 24 hrs by Fluo-4 dye-based fluorescence assay; conditions: Mesocricetus auratus
[2] = system: BHK; experiment: Activity at GluN1/GluN2C receptor in hamster BHK cells assessed as effect on NMDA-induced response up to 6 hrs by Fluo-4 dye-based fluorescence assay; conditions: Mesocricetus auratus
[3] = molecular target: Glutamate receptor ionotropic, kainate 2 (Rattus norvegicus) (UniProt P42260); experiment: Activity at rat recombinant GluK2 receptor expressed in Xenopus oocytes assessed as effect on glutamate-induced response by two-electrode voltage clamp technique; conditions: Oocyte
Procedure, shortened: (§1)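 Oocytes injected with 1–5 ng cRNA, kept in Barth's solution at 15°C for 2–5 days. Clamped at -40 mV in 90 NaCl, 1.0 KCl, 0.5 BaCl₂, 0.005 EDTA, 10 HEPES (mM), pH 7.4, 23°C. Receptors activated by 100 µM glutamate with compound co-applied. GluK2 oocytes pretreated with 10 µM concanavalin A for 10 min. DMSO 0.05–0.5% final.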

[4] = molecular target: Glutamate receptor 1 (Rattus norvegicus) (UniProt P19490); experiment: Activity at rat recombinant GluA1 receptor expressed in Xenopus oocytes assessed as effect on glutamate-induced response by two-electrode voltage clamp technique; conditions: Oocyte; procedure, shortened: as §1
[5] = molecular target: Ionotropic glutamate receptor NMDA 1/2D (Rattus norvegicus) (UniProt P35439+Q62645); experiment: Activity at rat recombinant GluN1/GluN2D receptor expressed in Xenopus oocytes assessed as potentiation of 0.3 uM glycine/0.1 uM glutamate-induced activation at 10 uM by two-electrode voltage clamp technique relative to control; conditions: Oocyte

Sequence of Glutamate receptor ionotropic, kainate 2 (Rattus norvegicus) (P42260 whole entry): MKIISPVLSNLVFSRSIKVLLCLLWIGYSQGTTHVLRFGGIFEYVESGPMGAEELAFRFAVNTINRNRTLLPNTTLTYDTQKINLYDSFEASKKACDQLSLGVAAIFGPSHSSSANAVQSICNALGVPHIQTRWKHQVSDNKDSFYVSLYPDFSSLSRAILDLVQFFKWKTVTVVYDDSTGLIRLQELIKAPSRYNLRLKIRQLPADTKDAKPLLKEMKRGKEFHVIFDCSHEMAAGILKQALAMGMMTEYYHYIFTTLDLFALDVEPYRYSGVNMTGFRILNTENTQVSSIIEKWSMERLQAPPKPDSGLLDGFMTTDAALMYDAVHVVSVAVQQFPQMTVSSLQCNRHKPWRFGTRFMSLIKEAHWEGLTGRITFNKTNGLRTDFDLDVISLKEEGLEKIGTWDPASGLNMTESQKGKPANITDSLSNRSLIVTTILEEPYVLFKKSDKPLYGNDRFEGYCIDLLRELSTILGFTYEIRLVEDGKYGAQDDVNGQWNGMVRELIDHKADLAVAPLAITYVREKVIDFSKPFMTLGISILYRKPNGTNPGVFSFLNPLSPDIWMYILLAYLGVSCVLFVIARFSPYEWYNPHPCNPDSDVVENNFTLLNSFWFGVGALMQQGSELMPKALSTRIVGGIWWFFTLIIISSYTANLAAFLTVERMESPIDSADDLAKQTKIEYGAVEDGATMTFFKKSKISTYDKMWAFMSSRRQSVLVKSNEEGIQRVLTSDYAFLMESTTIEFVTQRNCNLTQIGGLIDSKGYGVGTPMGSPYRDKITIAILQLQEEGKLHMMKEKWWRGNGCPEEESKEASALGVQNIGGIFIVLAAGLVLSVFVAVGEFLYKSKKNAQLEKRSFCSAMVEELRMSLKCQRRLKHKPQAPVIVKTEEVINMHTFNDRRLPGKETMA
Sequence of Glutamate receptor 1 (Rattus norvegicus) (P19490 whole entry): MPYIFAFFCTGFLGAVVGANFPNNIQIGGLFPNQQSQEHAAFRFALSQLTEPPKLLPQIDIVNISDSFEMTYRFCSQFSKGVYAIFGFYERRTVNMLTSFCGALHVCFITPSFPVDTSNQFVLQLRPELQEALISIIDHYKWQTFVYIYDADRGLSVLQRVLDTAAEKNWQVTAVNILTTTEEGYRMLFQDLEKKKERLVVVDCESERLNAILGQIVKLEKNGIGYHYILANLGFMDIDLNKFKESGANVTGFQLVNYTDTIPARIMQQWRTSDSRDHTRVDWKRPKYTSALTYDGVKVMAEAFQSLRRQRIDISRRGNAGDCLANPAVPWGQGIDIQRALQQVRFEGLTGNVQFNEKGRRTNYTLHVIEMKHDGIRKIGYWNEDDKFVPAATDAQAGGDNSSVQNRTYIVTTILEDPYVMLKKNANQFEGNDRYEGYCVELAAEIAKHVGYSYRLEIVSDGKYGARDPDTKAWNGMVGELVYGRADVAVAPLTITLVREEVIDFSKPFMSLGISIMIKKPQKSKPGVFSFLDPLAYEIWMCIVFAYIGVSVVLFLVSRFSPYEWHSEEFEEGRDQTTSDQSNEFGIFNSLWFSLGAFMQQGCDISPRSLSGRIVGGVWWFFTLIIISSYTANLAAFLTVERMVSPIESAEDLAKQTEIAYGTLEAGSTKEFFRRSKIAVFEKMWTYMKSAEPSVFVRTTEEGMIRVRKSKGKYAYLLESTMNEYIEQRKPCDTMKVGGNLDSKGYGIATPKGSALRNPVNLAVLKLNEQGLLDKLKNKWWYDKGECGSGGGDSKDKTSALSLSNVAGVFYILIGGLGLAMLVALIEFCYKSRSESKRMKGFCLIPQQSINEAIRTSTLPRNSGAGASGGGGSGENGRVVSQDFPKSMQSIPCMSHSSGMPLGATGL

## COc1ccc(OCC2c3cc(OC)c(OC)cc3CCN2C(=O)c2cccc(Cl)c2)cc1 (racemic)
[1]
  Activity: inactive
[2]
  Activity: Active
[3]
  Activity: inactive
[4]
  Activity: inactive
[5]
  Activity: 353%
